Measurements gathered from unrelated publications.
Compare with care: the assays were run in different laboratories.

Cc1[nH]c(C(=O)Nc2ccc(C(=O)NCc3n[nH]c(=O)o3)cc2N2CCNCC2)c(Cl)c1Cl.Cl
MIC (Enterococcus faecium; microbial growth; broth dilution; ATCC35667): > 32 µg/mL

Cc1cc(C)c(C(N)=O)c(SCC(=O)c2ccc(Cl)cc2Cl)n1
EC50 (Trypanosoma brucei; parasite growth; resazurin; RHODESIENSE): > 64 µM

C=CC(=O)NC1CCN(c2ncc3ncnc(Nc4ccc(Oc5ccc6c(c5)ncn6C)c(C)c4)c3n2)CC1
EC50 (DoTc2-4510; cell growth or viability): 5.24 µM

Cc1[nH]c(C(=O)Nc2ccc(C(=O)NCC(=O)O)cc2N2CC[C@H](N)C2)c(Cl)c1Cl.Cl
MIC (Enterococcus faecium; microbial growth; broth dilution; ATCC35667): > 32 µg/mL

Cc1cc(C)c(C#N)c(SCC(=O)c2ccccn2)n1
EC50 (Trypanosoma brucei; parasite growth; resazurin; RHODESIENSE): 18 µM

Cl.N[C@@H]1CCN(c2cc(C(=O)NCC(=O)O)ccc2NC(=O)c2cc(Br)c(Br)[nH]2)C1
MIC (Enterococcus faecium; microbial growth; broth dilution; ATCC35667): > 32 µg/mL

Nc1ccc(/C=C/C(=O)NCc2cc3cc(-c4ccc(C(=O)N5CCC(F)(F)CC5)cc4)cc(-c4ccc(F)cc4)c3o2)cn1
IC50 (CFPAC-1; cell growth or viability; CCK-8; 72 h): > 20 µM

COc1ccc(C(=O)CSc2[nH]c(=O)cc(C(F)(F)F)c2C#N)cc1
EC50 (Trypanosoma brucei; parasite growth; resazurin): 30.8 µM

CC(C)(C)OC(=O)N[C@H]1CCN(c2cc(C(=O)NCC(=O)O)ccc2NC(=O)c2cc(Br)c(Br)[nH]2)C1
MIC (Enterococcus faecium; microbial growth; broth dilution; ATCC35667): > 32 µg/mL

NNC(=O)c1cn(Cc2ccccc2)c2ccc(Oc3ccccc3)cc2c1=O
EC50 (Trypanosoma brucei; parasite growth; resazurin; 72 h): 0.43 µM

O=C(O)c1ccc2c(c1)nc(Nc1cccc(Cl)c1)c1ccncc12
IC50 (SK-MES-1; cell growth or viability; resazurin; 48 h): 6.9 µM

COc1ccnc(SCC(=O)c2ccccc2)c1C#N
EC50 (Trypanosoma brucei; parasite growth; resazurin): > 64 µM

N=C(N)c1ccc(OCCCCCOc2ccc(C(=N)N)cc2)cc1
EC50 (Trypanosoma brucei; parasite growth; resazurin; 72 h): 0.005 µM

Nc1ccc(/C=C/C(=O)N2CCc3c(oc4c(-c5ccc(F)cc5)cc(-c5ccc(C(=O)N6C[C@@H]7[C@H](C6)C7(F)F)nn5)cc34)C2)cn1
IC50 (CFPAC-1; cell growth or viability; CCK-8; 72 h): > 20 µM

Cn1nnc(-c2cccnc2SCC(=O)c2ccc(F)cc2)n1
EC50 (Trypanosoma brucei; parasite growth; resazurin; RHODESIENSE): > 64 µM
